The source of these data is ChEMBL document CHEMBL1148410, “Antitumor agents. 3. Design, synthesis, and biological evaluation of new pyridoisoquinolindione and dihydrothienoquinolindione derivatives with potent cytotoxic activity” (J Med Chem, 2004).

One assay concerns SK-MES-1. The assay is described as follows: Concentration required to reduce proliferation of human lung squamous carcinoma (SKMES-1) cell line by 50% as determined by the MTT method. Format: functional, cell-based. The method, boiled down:
(§1)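 Solid-tumour-derived cells (and fibroblasts) were seeded in exponential growth at 5×10^4 cells/mL and allowed to adhere for 16 h before serial drug dilutions were added (DMSO stock 200 μM, diluted in medium). MTT viability was read 4 days later. Untreated controls went through at least three rounds of multiplication. IC50 came from linear regression of % growth versus untreated control, mean of three independent determinations.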
(In general: Formazan colour is commonly taken as a measure of viable cells.)

For a further assay, the system named is MT4. Nature of the assay: Concentration required to reduce proliferation of CD4+ human acute T-lymphoblastic leukemia (MT-4) cell line by 50% as determined by the MTT method. Type of assay: functional, cell-based. Put shortly: (§2)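 Leukemia/lymphoma cells grown in RPMI 1640 with 10% FCS, 37 °C, humidified 5% CO2. Compounds were dissolved in DMSO (200 μM initial) and serially diluted in medium. Exponentially growing cells were resuspended at 1×10^5 cells/mL with the drug dilutions. Viability was read by MTT after 96 h at 37 °C. Growth was taken as % of untreated controls, and IC50 came from linear regression. Values are the mean of three independent determinations.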

A further assay relates to HepG2. Nature of the assay: Concentration required to reduce proliferation of human hepatocellular carcinoma (HepG-2) cell line by 50% as determined by the MTT method. Format: functional, cell-based. Put shortly:
as §1

The subject of the next assay is SK-MEL-28. Nature of the assay: Concentration required to reduce proliferation of human melanoma (SKMEL-28) cell line by 50% as determined by the MTT method. Type of assay: functional, cell-based. The method, boiled down: as §1
In a further assay the test system is DU-145. Nature of the assay: Concentration required to reduce proliferation of human prostate carcinoma (DU-145) cell line by 50% as determined by the MTT method. Format: functional, cell-based. The method, boiled down:
as §1

For a further assay, the system named is MCF7. Nature of the assay: Concentration required to reduce proliferation of human breast adenocarcinoma (MCF-7) cell line by 50% as determined by the MTT method. Type of assay: functional, cell-based. Put shortly:
as §1

The subject of the next assay is CRL-7065 cell line. Nature of the assay: Concentration required to reduce proliferation of human foreskin fibroblasts (CRL7065) cell line by 50% as determined by the MTT method. Type of assay: functional, cell-based. Put shortly:
as §1

The next assay has as its system WIL2-NS. The assay is described as follows: Concentration required to reduce proliferation of human splenic B-lymphoblastoid (Wil2-NS) cell line by 50% as determined by the MTT method. Type of assay: functional, cell-based. Put shortly: as §2
The test system of another assay is CCRF-SB. Nature of the assay: Concentration required to reduce proliferation of human acute B-lymphoblastic (CCRF-SB) cell line by 50% as determined by the MTT method. Type of assay: functional, cell-based. The method, boiled down:
as §2

In a further assay the test system is CCRF-CEM. Nature of the assay: Concentration required to reduce proliferation of CD4+ human acuteT-lymphoblastic leukemia (CCRF-CEM) cell line by 50% as determined by the MTT method. Type of assay: functional, cell-based. The method, boiled down: as §2
Assay [1] relates to KB. The assay is described as follows: Concentration required to reduce proliferation of KB subclones passaged in the presence of etoposide 7 uM (KB7D) cell line by 50% as determined by the MTT method. The settings on record: Homo sapiens. Type of assay: functional, cell-based. Put shortly:
(§3)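 Adherent cultures were seeded at 5×10^4 cells/mL, attached for 16 h, then exposed to serial drug dilutions. MTT viability was read after 4 days, with controls completing at least three doublings. IC50 came from linear regression, mean ±SD of three independent determinations.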

The subject of assay [2] is KB. Nature of the assay: Concentration required to reduce proliferation of KB subclones passaged in the presence of vincristine 0.02 uM (KBV20C) cell line by 50% as determined by the MTT method. The settings on record: Homo sapiens.
Assay [3] has as its system KB. Nature of the assay: Concentration required to reduce proliferation of KB subclones passaged in the presence of doxorubicin 0.09 uM (KBMDR) cell line by 50% as determined by the MTT method. Format: functional, cell-based. The settings on record: Homo sapiens. The method, boiled down:
as §3

Assay [4] relates to KB. The assay is described as follows: Concentration required to reduce proliferation of KB human nasopharyngeal carcinoma (KBWT) cell line by 50% as determined by the MTT method. Format: functional, cell-based. The method, boiled down:
as §3

pIC50: −log10 of the molar value. *1 amine or outer side, *2 acyl side, *3 side chain or, on linkers, in order; H or OH if unused. Where a SMILES comes first, the peptide text is derived from it. Bridges are numbered along the chain shown (N, C = ends). Roman numbers before positions name the chains, in order. [ ]: non-standard residue; d: D form. Actinocin(1to9) = Cc1c2oc3c(C)ccc(C(=O)[*:2])c3nc-2c(C(=O)[*:1])c(N)c1=O; NMeV = CN[C@H](C(=O)O)C(C)C; Sar = CNCC(=O)O A value given as a limit tells only on which side of the number the result lay.

As a reminder, the pIC50 is −log10 of the IC50, conventionally taken in molar units. With `CCOC(=O)C1=CC2C(=O)c3ncccc3C(=O)C2C(c2ccc(C)cc2)=N1` (centres undefined), the pIC50 in the assay with SK-MES-1 was 6.00; with MT4, 6.52; in the assay with HepG2, 6.05; in the assay on SK-MEL-28 it was 6.70; in the assay with DU-145, 6.00; with MCF7, 6.00. Further, the pIC50 is 7.15 in the assay with CRL-7065 cell line, 7.52 with WIL2-NS, 7.05 in the assay with CCRF-SB and 7.70 in the assay with CCRF-CEM.

On to `CCOC(=O)C1=CC2C(=O)c3cccnc3C(=O)C2C(c2ccc(OC)cc2)=N1` (centres undefined), for which the pIC50 in the assay with SK-MES-1 was 5.92; in the assay on MT4, 6.00; with HepG2 it was 5.70; in the assay with SK-MEL-28 it was 6.00; in the assay on DU-145, 5.82; in the assay with MCF7, 6.05. Also, the pIC50 in the assay on CRL-7065 cell line was 5.82; in the assay with WIL2-NS it was 5.68; in the assay on CCRF-SB, 6.05; with CCRF-CEM, 5.82.

Turning to `CCOC(=O)C1=CC2C(=O)c3cccnc3C(=O)C2C(c2ccc(Cl)cc2)=N1` (centres undefined), the pIC50 was 6.30 in the assay on SK-MES-1; 6.15 in the assay on MT4; 5.70 in the assay on HepG2; 6.10 in the assay with SK-MEL-28; 5.82 in the assay with DU-145; 6.30 in the assay on MCF7. The pIC50 in the assay on CRL-7065 cell line is 6.05; with WIL2-NS it was 5.70; in the assay on CCRF-SB it was 6.15; with CCRF-CEM, 6.10.

In the case of `CCOC(=O)C1=CC2C(=O)c3ncccc3C(=O)C2C(c2ccc([N+](=O)[O-])cc2)=N1` (centres undefined), the pIC50 in the assay on SK-MES-1 was 8.00; in the assay on KB [1] it was 6.40; in the assay on MT4 it was 9.00; in the assay on HepG2 it was 7.15; in the assay with KB [2], 6.70; with SK-MEL-28, 9.00. The pIC50 with KB [3] is 6.52; in the assay with DU-145 it was 8.00; in the assay on MCF7 it was 7.10; in the assay on WIL2-NS it was 9.00; in the assay with CCRF-SB, 8.70; in the assay on CCRF-CEM it was 7.30. Moreover, the pIC50 with KB [4] is 7.10.

Take `CCOC(=O)C1(N)CSC2=C1C(=O)c1cccnc1C2=O` (centres undefined): the negative logarithm of the IC50 (pIC50) in the assay on SK-MES-1 was 6.05; in the assay on MT4, 6.30; with HepG2, 6.30; with SK-MEL-28 it was 5.96; in the assay with DU-145, 5.92; in the assay on MCF7, 6.30. Also, the pIC50 is 5.77 with CRL-7065 cell line, 5.51 in the assay with WIL2-NS, 6.22 with CCRF-SB and 5.70 with CCRF-CEM.

Turning to `CCOC(=O)C1=CC2C(=O)c3ncccc3C(=O)C2C(c2ccc(Cl)cc2)=N1` (centres undefined), the pIC50 in the assay on SK-MES-1 is 7.30; in the assay with MT4, 8.22; in the assay with HepG2, 6.40; in the assay with SK-MEL-28 it was 6.70; with DU-145, 7.52; with MCF7, 6.52. The negative-log IC50 (pIC50) in the assay on CRL-7065 cell line was 7.40; in the assay on WIL2-NS, 8.00; in the assay on CCRF-SB, 8.15; with CCRF-CEM it was 6.82.

`CCOC(=O)C1=CC2C(=O)c3ncccc3C(=O)C2C(c2ccc(Br)cc2)=N1` (centres undefined): the pIC50 with SK-MES-1 is 7.05; in the assay on MT4, 8.00; in the assay on HepG2, 6.52; in the assay on SK-MEL-28 it was 6.70; in the assay on DU-145, 7.30; in the assay on MCF7, 6.70. The pIC50 in the assay with CRL-7065 cell line was 7.30; in the assay with WIL2-NS it was 7.70; in the assay on CCRF-SB it was 8.00; with CCRF-CEM, 6.70.

With `Cc1c2oc3c(C)ccc(C(=O)N[C@@H]4C(=O)N[C@H](C(C)C)C(=O)N5CCC[C@H]5C(=O)N(C)CC(=O)N(C)[C@@H](C(C)C)C(=O)O[C@@H]4C)c3nc-2c(C(=O)N[C@@H]2C(=O)N[C@H](C(C)C)C(=O)N3CCC[C@H]3C(=O)N(C)CC(=O)N(C)[C@@H](C(C)C)C(=O)O[C@@H]2C)c(N)c1=O` [DACTINOMYCIN] (I: T[dV]P[Sar][NMeV] / II: T[dV]P[Sar][NMeV]; ester I:1-I:C, II:1-II:C; linker I:N-II:N via Actinocin(1to9)), the pIC50 in the assay on KB [1] was 6.70; in the assay on KB [2], 7.30; in the assay with KB [3], 6.70; with KB [4], 8.40.

Take `COc1cc([C@@H]2c3cc4c(cc3[C@@H](O[C@@H]3O[C@@H]5CO[C@@H](C)O[C@H]5[C@H](O)[C@H]3O)[C@H]3COC(=O)[C@H]23)OCO4)cc(OC)c1O` [ETOPOSIDE]: the pIC50 in the assay with KB [1] was less than 4.70; in the assay with KB [2], 5.62; with KB [3] it was less than 4.70; in the assay on KB [4] it was 6.10.

Consider `CC[C@]1(O)C[C@H]2CN(CCc3c([nH]c4ccccc34)[C@@](C(=O)OC)(c3cc4c(cc3OC)N(C=O)[C@H]3[C@@](O)(C(=O)OC)[C@H](OC(C)=O)[C@]5(CC)C=CCN6CC[C@]43[C@@H]65)C2)C1` [VINCRISTINE], for which the pIC50 with KB [2] was 6.70; in the assay with KB [3] it was 6.00; in the assay on KB [4], 8.40.
